# Shown are actives, neighbours in structure and some others; about 2.1% of the full set was active somewhere.
# PKA-R2B activ – activates the human PKA-R2B holoenzyme complex. PKA-R2B holoenzyme dissociation, Cy5-IP20 fluorescence polarization; R2B truncated from residue 108, S112A mutant; 0% DMSO only, 100% 113 µM cGMP. P22694+P31323. activation, % at 11.4 µM. 0.079% of 340,000 active;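 active = activation above a cutoff set at the mean over all compounds plus 3 SD, cut at about 18% in these data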;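 note: higher means more holoenzyme dissociation and a rise in polarization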
# dFosB activator – mouse delta FosB homodimer activation | P13346 | AID 493131 | 0.99% of 340,000 active | purified delta FosB, TAMRA-CDK5 oligo fluorescence polarization; percent of positive-control signal above neutral wells | activation, % at 25 µM;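 active = mean activation above about 17%, with every replicate also reaching it, limit read from the data, passing the limit was not always enough; inconclusive = only one of the two conditions met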
# CDK5 inh – CDK5/p35 (human) kinase inhibition. Q00535+Q15078. 0.01% of 330,000 active. Recombinant CDK5/p35, ADP-Glo luminescence, 60 min. inhibition, % at 10 µM;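 active = highest replicate inhibition of at least 50% and at least 75% of replicates reaching 50%; inconclusive = only one of the two criteria met; inactive = both criteria failed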
# Target sequence (Q00535 whole entry, looked up): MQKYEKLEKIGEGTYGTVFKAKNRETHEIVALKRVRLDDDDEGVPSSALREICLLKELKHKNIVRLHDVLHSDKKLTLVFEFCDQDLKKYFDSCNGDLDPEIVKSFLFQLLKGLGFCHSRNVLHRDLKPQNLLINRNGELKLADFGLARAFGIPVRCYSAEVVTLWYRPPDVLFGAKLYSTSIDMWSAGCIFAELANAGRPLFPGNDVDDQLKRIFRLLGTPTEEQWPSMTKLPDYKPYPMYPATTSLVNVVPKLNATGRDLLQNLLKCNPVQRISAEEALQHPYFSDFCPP
# Target sequence (Q15078 whole entry, looked up): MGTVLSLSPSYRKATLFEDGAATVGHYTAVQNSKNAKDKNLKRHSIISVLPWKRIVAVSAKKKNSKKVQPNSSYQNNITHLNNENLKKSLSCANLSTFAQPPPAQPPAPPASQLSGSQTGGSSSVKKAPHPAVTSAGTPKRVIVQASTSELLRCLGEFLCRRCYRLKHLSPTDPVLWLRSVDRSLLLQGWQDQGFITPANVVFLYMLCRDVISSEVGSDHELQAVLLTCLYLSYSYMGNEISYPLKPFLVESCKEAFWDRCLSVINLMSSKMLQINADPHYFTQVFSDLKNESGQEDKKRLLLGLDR
# SR-BI HDL uptake – mouse SR-BI HDL lipid transfer inhibition; Q61009; ldlA[mSR-BI] CHO cells, DiI-HDL uptake fluorescence, 3 h; inhibition, % at 12.5 µM; 0.96% of 320,000 active; AID 488896;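 active = mean replicate inhibition of at least 70% and a set share of replicates each scoring 70 or more; inconclusive = meets just one of the two criteria; inactive = fails both criteria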
# SR-BI DiI-HDL act – activators of SR-BI mediated HDL lipid uptake. activation, % at 12.5 µM. 0.096% of 320,000 active. AID 504775. CHO ldlA[mSR-BI] cells, DiI-HDL uptake fluorescence, 3 h; 100 = double the neutral-control signal;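 active = mean replicate activation of at least 60% and every replicate at or above 60%; inconclusive = mean or all-replicate condition met, but not both; inactive = mean below 60% and not all replicates reaching 60%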
#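 System: LDL receptor-deficient CHO ldlA cells overexpressing murine SR-BI | Timing: 3 h uptake period with compound, 37 °C | Medium: HEPES-buffered (25 mM, pH 7.4) F12 plus 0.5% BSA | Dosing: Single-point compound dose | Signal: Bottom-read fluorescence, 550/595 nm | Read-out: Retained DiI signal reflecting DiI-HDL uptake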
# PKA-R1A act – activators of PKA-R1A complex; AID 504707; P00514+P68181; PKA-R1A dissociation, Cy5-IP20 fluorescence polarization; scaled: DMSO 0%, 113 µM cGMP 100%; activation, % at 11.4 µM; 0.083% of 340,000 active;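 active = percent activation above the mean of all tested compounds plus 3 SD, cut at about 19% in these data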;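 note: higher means more PKAc released from R1A so a rise in polarization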
# R2B FP artifact – FP assay interference, PKA-R2B counter-screen; shares compounds with PKA-R2B activ; FP artifact counterscreen, fluorescence polarization; activation, % at 11.4 µM; 6% of 270 active; AID 504796; in the data active = activation above about 20%;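 note: Cy5 labelled IP20 peptide probe with compound but no PKA protein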
# PKA-R2B confirm – confirmation of human PKA-R2B complex activators; 9% of 270 active; AID 504797; fluorescence polarization, activation; shares compounds with PKA-R2B activ; activation, % at 11.4 µM; in the data active = activation above about 19%
# R1A FP artifact – counter-screen for PKA-R1A activators: fluorescence polarization artifacts; activation, % at 11.4 µM; Cy5-IP20 peptide alone, fluorescence polarization artifact counterscreen; AID 504799; shares compounds with PKA-R1A act; 7% of 280 active;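 active = mean activation over triplicate runs exceeds the adjusted cutoff derived for the parent primary screen, cut at about 19% in these data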;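 note: no PKA protein present so any polarization rise reflects compound interference; higher means stronger polarization artifact and likely false positive in parent screen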
# PKA-R1A act conf – PKA-R1A complex activation, confirmation; shares compounds with PKA-R1A act; Cy5-IP20 fluorescence polarization, PKA-R1A holoenzyme dissociation; activation, % at 11.4 µM; 9% of 280 active;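 active = mean activation over replicate wells exceeds the adjusted hit threshold taken from the earlier primary screen, cut at about 20% in these data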
# Numbers stand for hits; – = inactive; ? = inconclusive; · = no result given.
SMILES,PKA-R2B activ,dFosB activator,CDK5 inh,SR-BI HDL uptake,SR-BI DiI-HDL act,PKA-R1A act,R2B FP artifact,PKA-R2B confirm,others
Cc1cccc2cc(CN(CCCO)C(=O)Nc3ccccc3Cl)c(=O)[nH]c12,23,–,–,–,–,–,–,–,
COc1ccc(Cc2nnc(NC(=O)c3ccccc3C)s2)cc1,–,–,–,–,–,–,·,·,
COC(=O)C1(C)Nc2ccccc2C(=O)N1c1ccccc1OC (configuration not stated),–,–,–,–,–,23,·,·,R1A FP artifact=–;PKA-R1A act conf=–
COc1cc(OC)cc(C(=O)N=c2sc3ccccc3n2C)c1,–,–,–,–,–,–,·,·,
CCOC(=O)/C(=N\Nc1ccc(Br)cc1)N1CCN(c2ccccc2OC)CC1,21,–,–,?,–,–,–,–,
CCC(=O)N(Cc1cc2cc(OC)ccc2[nH]c1=O)c1ccc(C)cc1C,21,–,–,–,–,–,–,–,
O=C(Nc1nc(-c2cc(F)ccc2F)cs1)c1cccc(N2C(=O)CCC2=O)c1,–,–,–,–,–,–,·,·,
Cc1ccc(C)c(NC(=O)CN(C)C(=O)c2ccc(COc3ccccc3)cc2)c1,–,·,·,·,·,–,·,·,
Cc1cc2cc3c(cc2nc1SCC(=O)N1CCN(C(=O)c2ccco2)CC1)OCO3,–,–,–,–,–,–,·,·,
CCOc1ccc(/C(O)=C2/C(=O)C(=O)N(CC3CCCO3)C2c2cccs2)cc1 (configuration not stated),–,–,–,–,–,–,·,·,
Cc1ccccc1COc1ccc2oc(C)c(C(=O)O)c2c1,42,–,–,·,·,43,60,70,R1A FP artifact=60;PKA-R1A act conf=67
COC(=O)C1=CN(c2cccc(Cl)c2)C=C(C(=O)OC)C1c1cccc(OC)c1,–,–,–,–,–,19,·,·,R1A FP artifact=–;PKA-R1A act conf=–
COC(=O)Cn1c(=NC(=O)c2nc3ccccc3s2)sc2cc(S(N)(=O)=O)ccc21,–,?,–,–,–,–,·,·,
N#CC1(NC(=O)COC(=O)CNC(=O)c2sc3ccccc3c2Cl)CCCCC1,–,–,–,–,–,–,·,·,
C/C=C(\C)C(=O)Nc1cccc(C2=NOC3(C2)C[C@@H](C(N)=O)N(C(=O)c2cc([N+](=O)[O-])cc([N+](=O)[O-])c2C)C3)c1 (some centres not stated),–,–,–,–,–,–,·,·,
CCC(=O)Nc1ccc(C(=O)NNC(=O)COc2cccc(C)c2)cc1,–,–,–,–,–,20,·,·,R1A FP artifact=–;PKA-R1A act conf=–
O=C(c1cc(F)c(F)cc1Cl)N1CCN(c2ncccn2)CC1,19,–,–,–,–,–,–,–,
CCCCN1C(=O)C(CC(=O)NCc2ccco2)CC(C(=O)N2CCOCC2)=C1C (configuration not stated),–,·,·,·,·,–,·,·,
COc1ccc(C2=NNC(=O)C2(C)Br)cc1 (configuration not stated),–,–,–,–,–,–,·,·,
COCCNC(=O)c1cc(-c2ccc3c(c2)OCO3)on1,18,–,–,–,–,–,–,–,
CC(C)n1c(SCC(=O)NCc2ccco2)nnc1C1CC1,–,–,–,–,–,–,·,·,
Nc1nnc(Cc2cccc(Br)c2)s1,20,–,–,–,–,–,–,–,
O=C(NCc1ccco1)C1CC2CCC1C2 (configuration not stated),–,–,–,–,–,20,·,·,R1A FP artifact=–;PKA-R1A act conf=–
Cc1ccc2nc(NC(=O)c3cccs3)sc2c1,–,–,–,–,–,–,·,·,
CCN(CC(=O)Nc1ccccc1OC)C(=O)CSCc1ccc(C)cc1,–,–,–,–,–,22,·,·,R1A FP artifact=–;PKA-R1A act conf=–
SMILES,PKA-R2B activ,dFosB activator,CDK5 inh,SR-BI HDL uptake,SR-BI DiI-HDL act,PKA-R1A act,R2B FP artifact,PKA-R2B confirm,others
CCC1=NN2C(=N)/C(=C/c3ccc(OS(=O)(=O)c4ccccc4)cc3)C(=O)N=C2S1,29,–,–,–,–,22,23,23,R1A FP artifact=23;PKA-R1A act conf=28
CCOC(=O)N1CCN(Cc2nc3c(c(=O)n(C)c(=O)n3C)n2Cc2ccc(F)cc2)CC1,19,–,–,–,–,–,–,–,
CCOc1ccc(CC(=O)NCc2cn3c(C)csc3n2)cc1,22,–,–,–,–,–,–,–,
O=C(NC1CC1)c1ccc(F)cc1Cl,23,–,–,·,·,–,–,–,
CCOc1cc(NC(=O)c2ccccc2OC)c(OCC)cc1NC(=O)c1ccccc1,–,–,–,–,–,–,·,·,
Cc1ccccc1NC(=O)CCS(=O)(=O)c1ccc(Br)s1,19,–,–,·,·,–,–,–,
COc1ccc2c(c1OC)C(=O)OC2Nc1ncccc1C (configuration not stated),–,–,–,–,–,19,·,·,R1A FP artifact=–;PKA-R1A act conf=–
Cc1cccc(C)c1NC(=O)C(NC=O)c1ccc(N(C)C)cc1 (configuration not stated),20,–,–,–,–,–,–,–,
Cc1cccn2c(CN[C@@H]3CCCC[C@H]3c3ccccc3)c(C(=O)N3CCOCC3)nc12,–,–,–,–,–,19,·,·,R1A FP artifact=–;PKA-R1A act conf=–
CCCC1Nc2ccc(C(=O)O)cc2C2C=CCC12 (configuration not stated),19,–,–,–,–,23,21,20,R1A FP artifact=21;PKA-R1A act conf=24
CCC(=O)Nc1ccc(C(=O)NNC(=O)c2cccc(C)c2)cc1,–,–,–,–,–,–,·,·,
CC(C)CC(=O)N1CCN(C(=O)c2ccc(F)cc2)CC1,–,–,–,–,–,–,·,·,
CC(C)C(=O)NCC(c1ccc2c(c1)OCO2)N1CCOCC1 (configuration not stated),–,–,–,–,–,–,·,·,
Oc1ccccc1OCC(O)c1ccccc1 (configuration not stated),19,–,–,–,–,–,–,–,
Cc1cc(NC(=O)c2ccc(C)c([N+](=O)[O-])c2)no1,–,–,–,–,–,–,·,·,
Cc1ccc(S(=O)(=O)N2CCC(C(=O)NNC(=O)c3ccc(F)cc3)CC2)cc1,–,–,–,–,–,–,·,·,

# Compound activity from PubChem.
